According to paper PMC6045484 (ACS Omega, 2018):
Values after ≈ are worked out from the molar mass of the structure shown.

Key:
C. albicans ATCC90028 = assay: in vitro antifungal activity; format: cell-based, Candida albicans; details: Candida albicans; for IC50: ATCC90028, read-out: C. albicans IC50; for MFC: ATCC90028, read-out: C. albicans MFC; for MIC: ATCC90028, read-out: C. albicans MIC
Summary of the method: (§1)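 Modified NCCLS broth method in Sabouraud dextrose. Inoculum set by OD630 to 1.5 × 10^3 CFU/mL. Test compound serially diluted in 20% DMSO/saline, duplicate wells, up to 20 μg/mL. Incubated 70–74 h at 35 °C; 530 nm read before and after. IC50 is 50% growth inhibition; MIC is no detectable growth. MFC from clear wells subcultured on agar. Amphotericin B control.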

[1] = tested on: SK-MEL, KB, BT-549, SK-OV-3, VERO and LLC-PK1 cells; assay: cytotoxicity, neutral red uptake assay; format: cell-based, mammalian; details: highest test concentration 4760 ng/mL
Summary of the method: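 Cells seeded at 25 000/well and allowed 24 h to reach confluence. Test compound was then added and incubated 48 h. Viable cells were counted by a modified neutral red uptake method. The panel was four human cancer lines and two noncancerous mammalian kidney lines. Doxorubicin served as positive control and DMSO as negative control.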

[2] = tested on: L. donovani promastigotes; assay: in vitro antileishmanial activity, alamarBlue assay; format: cell-based, Leishmania donovani; details: Leishmania donovani, 48 h; for IC50: read-out: L. donovani IC50, promastigotes, 48 h; for IC90: read-out: L. donovani IC90, promastigotes, 48 h
[3] = tested on: M. intracellulare (ATCC23068); assay: in vitro antibacterial activity, modified alamarBlue procedure; format: cell-based, Mycobacterium intracellulare; details: Mycobacterium intracellulare; for IC50: ATCC23068, read-out: IC50 (concentration that affords 50% growth inhibition), M. intracellulare; for MBC: ATCC23068, read-out: MBC (minimum bactericidal concentration), M. intracellulare; for MIC: ATCC23068, read-out: MIC, M. intracellulare
Summary of the method: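 Modified alamarBlue microplate method. Test compound serially diluted in 20% DMSO/saline, duplicate wells, up to 20 μg/mL. Inoculum 2.0 × 10^6 CFU/mL in Middlebrook 7H9 with OADC, pH 7.3, containing 5% alamarBlue. Incubated 70–74 h at 37 °C, 10% CO2; fluorescence 544ex/590em read before and after. MIC: no blue-to-pink change. MBC by subculturing blue wells on agar. Ciprofloxacin control.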

P. falciparum (D6) = assay: in vitro antimalarial activity, plasmodial LDH; format: cell-based, Plasmodium falciparum; details: Plasmodium falciparum, D6, 72 h, read-out: P. falciparum (D6) IC50
SA (ATCC29213) = assay: in vitro antibacterial activity; format: cell-based; details: Staphylococcus aureus; for IC50: ATCC29213, read-out: IC50 (concentration that affords 50% growth inhibition), SA; for MBC: ATCC29213, read-out: MBC (minimum bactericidal concentration), SA; for MIC: ATCC29213, read-out: MIC, SA
Summary of the method: (§2)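 Test compound serially diluted in 20% DMSO/saline and plated in duplicate, up to 20 μg/mL. Inoculum in cation-adjusted Mueller–Hinton broth, pH 7.3, set by OD630 to 5 × 10^5 CFU/mL. Incubated 16–20 h at 35 °C; 530 nm read before and after. IC50 is 50% growth inhibition; MIC is no detectable growth. MBC from clear wells subcultured on agar. Ciprofloxacin control.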

P. falciparum (W2) = assay: in vitro antimalarial activity, plasmodial LDH; format: cell-based, Plasmodium falciparum; details: Plasmodium falciparum, W2, 72 h, read-out: P. falciparum (W2) IC50, CQ-resistant W2 strain, 72 h
Summary of the method: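 P. falciparum-infected erythrocytes (2% parasitemia, 2% hematocrit) in RPMI 1640 with 10% human serum and 60 μg/mL amikacin. Exposed to test compound dilutions for 72 h at 37 °C under 90% N2/5% O2/5% CO2. LDH measured with Malstat reagent (30 min, room temperature), then NBT/PES for 1 h in the dark, stopped with 5% acetic acid, read at 650 nm. IC50 from dose-response curves.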

C. neoformans ATCC90113 = assay: in vitro antifungal activity; format: cell-based, Cryptococcus neoformans; details: Cryptococcus neoformans; for IC50: ATCC90113, read-out: C. neoformans IC50; for MFC: ATCC90113, read-out: C. neoformans MFC; for MIC: ATCC90113, read-out: C. neoformans MIC
Summary of the method: as §1

A. fumigatus ATCC 90906 = assay: in vitro antifungal activity; format: cell-based, Aspergillus fumigatus; details: Aspergillus fumigatus; for IC50: ATCC90906, read-out: A. fumigatus IC50; for MFC: ATCC90906, read-out: A. fumigatus MFC; for MIC: ATCC90906, read-out: A. fumigatus MIC
Summary of the method: as §1

MRSA (ATCC33591) = assay: in vitro antibacterial activity; format: cell-based, methicillin-resistant Staphylococcus aureus; details: Staphylococcus aureus, ATCC33591|MRSA, read-out: MIC, MRSA
Summary of the method: as §2

Row | SMILES | IC50 (C. albicans ATCC90028) [µg/mL] | MFC (C. albicans ATCC90028) [µg/mL] | MIC (C. albicans ATCC90028) [µg/mL] | cytotoxicity CTX [1] | IC50 [2] [µg/mL] | IC50 [3] [µg/mL] | MBC [3] [µg/mL] | MIC [3] [µg/mL] | IC50 (P. falciparum (D6)) [µg/mL] | IC50 (SA (ATCC29213)) [µg/mL] | MBC (SA (ATCC29213)) [µg/mL] | MIC (SA (ATCC29213)) [µg/mL] | IC50 (P. falciparum (W2)) [µg/mL] | IC50 (C. neoformans ATCC90113) [µg/mL] | MFC (C. neoformans ATCC90113) [µg/mL] | MIC (C. neoformans ATCC90113) [µg/mL] | IC50 (A. fumigatus ATCC 90906) [µg/mL] | MFC (A. fumigatus ATCC 90906) [µg/mL] | MIC (A. fumigatus ATCC 90906) [µg/mL] | MIC (MRSA (ATCC33591)) [µg/mL] | other results
1 | CCCCCCOc1c(OC)cc(NC(C)CCCN)c2nc(C(C)(C)C)cc(C)c12 (stereo not shown) [compound 52, N^4-(5-Hexyloxy-2-tert-butyl-6-methoxy-4-methylquinolin-8-yl)pentane-1,4-diamine] | 5.91 (≈ 13.8 µM) | 10 (≈ 23.3 µM) | 10 (≈ 23.3 µM) | NC (NC, not cytotoxic up to 4760 ng/mL (4.76 μg/mL)) | 1.77 (≈ 4.12 µM) | 3.43 (≈ 7.98 µM) | 5 (≈ 11.6 µM) | 5 (≈ 11.6 µM) | > 4.76 | 2.83 (≈ 6.59 µM) | 5 (≈ 11.6 µM) | 5 (≈ 11.6 µM) | > 4.76 | 0.84 (≈ 1.96 µM) | 2.5 (≈ 5.82 µM) | 1.25 (≈ 2.91 µM) | 19 (≈ 44.2 µM) | > 20 | > 20 | 5 (≈ 11.6 µM) | IC90 [2]: 2.55 µg/mL (≈ 5.94 µM)
2 | CCCCCCCOc1c(OC)cc(NC(C)CCCN)c2nc(C(C)(C)C)cc(C)c12 (stereo not shown) [compound 53, N^4-(5-Heptyloxy-2-tert-butyl-6-methoxy-4-methylquinolin-8-yl)pentane-1,4-diamine] | 5.06 (≈ 11.4 µM) | 10 (≈ 22.5 µM) | 10 (≈ 22.5 µM) | NC (NC, not cytotoxic up to 4760 ng/mL (4.76 μg/mL)) | 0.84 (≈ 1.89 µM) | 3.12 (≈ 7.03 µM) | 5 (≈ 11.3 µM) | 5 (≈ 11.3 µM) | 2 (≈ 4.51 µM) | 1.33 (≈ 3 µM) | 5 (≈ 11.3 µM) | 2.5 (≈ 5.63 µM) | 1.3 (≈ 2.93 µM) | 0.67 (≈ 1.51 µM) | 1.25 (≈ 2.82 µM) | 1.25 (≈ 2.82 µM) | 19.3 (≈ 43.5 µM) | > 20 | > 20 | 2.5 (≈ 5.63 µM) | IC90 [2]: 1.95 µg/mL (≈ 4.4 µM)
3 | CCCCCCCCOc1c(OC)cc(NC(C)CCCN)c2nc(C(C)(C)C)cc(C)c12 (stereo not shown) [compound 54, N^4-(5-Octyloxy-2-tert-butyl-6-methoxy-4-methylquinolin-8-yl)pentane-1,4-diamine] | > 20 | > 20 | > 20 | NC (NC, not cytotoxic up to 4760 ng/mL (4.76 μg/mL)) | 9.74 (≈ 21.3 µM) | 18.6 (≈ 40.6 µM) | > 20 | > 20 | > 4.76 | > 20 | > 20 | > 20 | > 4.76 | 9.96 (≈ 21.8 µM) | > 20 | > 20 | > 20 | > 20 | > 20 | > 20 | IC90 [2]: 15.6 µg/mL (≈ 34 µM)
4 | COc1cc(NC(C)CCCN)c2nc(C(C)(C)C)ccc2c1Oc1ccc(Cl)c(Cl)c1 (stereo not shown) [compound 55, N^4-(2-tert-Butyl-5-(3,4-dichlorophenoxy)-6-methoxyquinolin-8-yl)pentane-1,4-diamine] | > 20 | > 20 | > 20 | NC (NC, not cytotoxic up to 4760 ng/mL (4.76 μg/mL)) | 11 (≈ 23.1 µM) | 9.51 (≈ 20 µM) | 20 (≈ 42 µM) | 20 (≈ 42 µM) | 0.14 (≈ 0.294 µM) | 5.96 (≈ 12.5 µM) | 10 (≈ 21 µM) | 10 (≈ 21 µM) | 0.13 (≈ 0.273 µM) | 3.18 (≈ 6.67 µM) | 5 (≈ 10.5 µM) | 5 (≈ 10.5 µM) | > 20 | > 20 | > 20 | 10 (≈ 21 µM) | IC90 [2]: > 40 µg/mL
5 | CCCCCOc1c(OC)cc(NC(C)CCCNC(=O)C(N)CCCNC(=N)N)c2nc(C(C)(C)C)ccc12 (stereo not shown) [compound 94, 2-Amino-N-(4-(2-tert-butyl-6-methoxy-5-(pentyloxy)quinolin-8-ylamino)pentyl)-5-guanidinopentanamide] | 18.6 (≈ 33.4 µM) | 20 (≈ 35.9 µM) | 20 (≈ 35.9 µM) | NC (NC, not cytotoxic up to 4760 ng/mL (4.76 μg/mL)) | 18 (≈ 32.3 µM) | 11.2 (≈ 20.1 µM) | 20 (≈ 35.9 µM) | 20 (≈ 35.9 µM) | 4.76 (≈ 8.53 µM) | 5.85 (≈ 10.5 µM) | 20 (≈ 35.9 µM) | 10 (≈ 17.9 µM) | 4 (≈ 7.17 µM) | 1.41 (≈ 2.53 µM) | 2.5 (≈ 4.48 µM) | 2.5 (≈ 4.48 µM) | > 20 | > 20 | > 20 | 10 (≈ 17.9 µM) | IC90 [2]: 32 µg/mL (≈ 57.4 µM)
6 | CCCCCOc1c(OC)cc(NC(C)CCCNC(=O)C(N)CC(C)C)c2nc(C(C)(C)C)ccc12 (stereo not shown) [compound 95, 2-Amino-N-(4-(2-tert-butyl-6-methoxy-5-(pentyloxy)quinolin-8-ylamino)pentyl)-4-methylpentanamide] | 18.4 (≈ 35.8 µM) | > 20 | > 20 | NC (NC, not cytotoxic up to 4760 ng/mL (4.76 μg/mL)) | 3.5 (≈ 6.8 µM) | 12.6 (≈ 24.4 µM) | 20 (≈ 38.9 µM) | 20 (≈ 38.9 µM) | 3.5 (≈ 6.8 µM) | 2.56 (≈ 4.97 µM) | 5 (≈ 9.71 µM) | 5 (≈ 9.71 µM) | 2.3 (≈ 4.47 µM) | 1.68 (≈ 3.26 µM) | 2.5 (≈ 4.86 µM) | 2.5 (≈ 4.86 µM) | > 20 | > 20 | > 20 | 10 (≈ 19.4 µM) | IC90 [2]: 6.5 µg/mL (≈ 12.6 µM)
7 | CCCCCOc1c(OC)cc(NC(C)CCCNC(=O)C(N)C(C)CC)c2nc(C(C)(C)C)ccc12 (stereo not shown) [compound 96, 2-Amino-N-(4-(2-tert-butyl-6-methoxy-5-(pentyloxy)quinolin-8-ylamino)pentyl)-3-methylpentanamide] | > 20 | > 20 | > 20 | NC (NC, not cytotoxic up to 4760 ng/mL (4.76 μg/mL)) | 8.65 (≈ 16.8 µM) | 12.2 (≈ 23.7 µM) | 20 (≈ 38.9 µM) | 20 (≈ 38.9 µM) | > 4.76 | 5.35 (≈ 10.4 µM) | 20 (≈ 38.9 µM) | 10 (≈ 19.4 µM) | > 4.76 | 4.95 (≈ 9.62 µM) | 10 (≈ 19.4 µM) | 10 (≈ 19.4 µM) | > 20 | > 20 | > 20 | 10 (≈ 19.4 µM) | IC90 [2]: 32.6 µg/mL (≈ 63.4 µM)
8 | CCCCCCCOc1c(OC)cc(NC(C)CCCNC(=O)C(N)CCCN)c2nc(C(C)(C)C)ccc12 (stereo not shown) [compound 110, 2,5-Diamino-N-(4-(2-tert-butyl-5-(heptyloxy)-6-methoxyquinolin-8-ylamino)-pentyl)pentanamide] | > 20 | > 20 | > 20 | NC (NC, not cytotoxic up to 4760 ng/mL (4.76 μg/mL)) | – | > 20 | > 20 | > 20 | 3.2 (≈ 5.88 µM) | > 20 | > 20 | > 20 | 1.6 (≈ 2.94 µM) | > 20 | > 20 | > 20 | > 20 | > 20 | > 20 | > 20 | –
